In ChEMBL document CHEMBL1146898, “Synthesis and immunostimulatory activity of 8-substituted amino 9-benzyladenines as potent Toll-like receptor 7 agonists” (Bioorg Med Chem Lett, 2006):
pEC50: −log10 of the molar value. Calls of active or inactive are those of the source. The calls are words filed in the database; no cut-off is given here.

Columns and labels:
PBMC [1] = test: Induction of IFNalpha production in human PBMC at 1 uM; assay type: functional
In short: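 Donor PBMC from blood bank isolated over Ficoll-Hypaque and kept in RPMI 1640 with 10% FBS, L-glutamine and penicillin/streptomycin. 10⁶ cells/well were stimulated with compound at single final concentration for 24 h (37 °C, 5% CO₂). Supernatant IFN-α was measured by Luminex multicytokine bead kit. Values are a composite across several healthy donors.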

PBMC [2] = test: Induction of IFNalpha production in human PBMC; assay type: functional, cell-based
In short: (§1)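 Ficoll-Hypaque-isolated human PBMC were held in RPMI 1640 with 10% FBS, L-glutamine and pen/strep, 10⁶ cells/well. They were treated for 24 h with a compound dilution series going down to 10 nM. Supernatant IFN-α was read by Luminex bead assay. Data are a composite of three donors. EC₅₀ came from non-linear regression curve fit.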

PBMC [3] = test: Maximal IFNalpha production in human PBMC at 10 uM; assay type: functional; in short: as §1
Macrophage [4] = test: Induction of TNFalpha production in macrophages of TLR7 knockout mouse; assay type: functional, cell-based
Macrophage [5] = test: Induction of IL6 production in macrophages of TLR7 knockout mouse; assay type: functional, cell-based
Macrophage [6] = test: Induction of IL12 production in macrophages of TLR7 knockout mouse; assay type: functional, cell-based

COCCOc1nc(N)c2nc(N(CCO)CCO)n(Cc3ccccc3)c2n1
Activity (PBMC [1]): 0.82 pg/mL

CCCNc1nc2c(N)nc(OCCOC)nc2n1Cc1ccccc1
Activity (PBMC [1]): 8.8 pg/mL

COCCOc1nc(N)c2nc(N3CCOCC3)n(Cc3ccccc3)c2n1
Activity (PBMC [1]): 0.41 pg/mL

CCNc1nc2c(N)nc(OCCOC)nc2n1Cc1ccccc1
Activity (PBMC [1]): 80.3 pg/mL
pEC50 (PBMC [2]): 5.35
Activity (PBMC [3]): 141 pg/mL
Activity (Macrophage [4]): inactive
Activity (Macrophage [5]): inactive
Activity (Macrophage [6]): inactive

COCCOc1nc(N)c2nc(N)n(Cc3ccccc3)c2n1
pEC50 (PBMC [2]): < 5.00
Activity (PBMC [3]): 132 pg/mL

COCCOc1nc(N)c2nc(NCCO)n(Cc3ccccc3)c2n1
Activity (PBMC [1]): 99.21 pg/mL
pEC50 (PBMC [2]): 5.27
Activity (PBMC [3]): 168 pg/mL
Activity (Macrophage [4]): inactive
Activity (Macrophage [5]): inactive
Activity (Macrophage [6]): inactive

COCCOc1nc(N)c2nc(NCCCO)n(Cc3ccccc3)c2n1
Activity (PBMC [1]): 113.18 pg/mL
pEC50 (PBMC [2]): 5.49
Activity (PBMC [3]): 206 pg/mL
Activity (Macrophage [4]): inactive
Activity (Macrophage [5]): inactive
Activity (Macrophage [6]): inactive

COCCOc1nc(N)c2nc(NN)n(Cc3ccccc3)c2n1
Activity (PBMC [1]): 0.21 pg/mL

CCOC(=O)Nc1nc2c(N)nc(OCCOC)nc2n1Cc1ccccc1
Activity (PBMC [1]): 1.03 pg/mL

COCCOc1nc(N)c2nc(NCCc3ccccc3)n(Cc3ccccc3)c2n1
Activity (PBMC [1]): 1.33 pg/mL

CCCCNc1nc2c(N)nc(OCCOC)nc2n1Cc1ccccc1
Activity (PBMC [1]): 0.73 pg/mL

COCCOc1nc(N)c2[nH]c(=O)n(Cc3ccccc3)c2n1
Activity (PBMC [1]): 418 pg/mL
pEC50 (PBMC [2]): 6.85
Activity (PBMC [3]): 220 pg/mL

COCCOc1nc(N)c2nc(NCCN3CCOCC3)n(Cc3ccccc3)c2n1
Activity (PBMC [1]): 110.48 pg/mL
pEC50 (PBMC [2]): 6.10
Activity (PBMC [3]): 176 pg/mL
Activity (Macrophage [4]): inactive
Activity (Macrophage [5]): inactive
Activity (Macrophage [6]): inactive
